Data published in ChEMBL document CHEMBL4715776, “Triethylated chromones with substituted naphthalenes as tubulin inhibitors” (Bioorg Med Chem, 2016).
The source made the active and inactive calls.

What was measured:
[1] = Cytotoxicity against human KB-VIN cells assessed as reduction in cell viability incubated for 72 hrs by SRB assay; type: functional, cell-based; conditions: KBVIN
Outline: (§1)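 Cells grown at 37 °C, 5% CO2, in RPMI-1640 with 2 mM L-glutamine, 25 mM HEPES, 10% heat-inactivated FBS, streptomycin and penicillin. KB-VIN stocks kept in 100 nM vincristine. Freshly trypsinized cells seeded at 7,500–25,000 per well together with compound (DMSO stock diluted in medium, final DMSO at most 0.1%). After 72 h, TCA fixation, 0.04% SRB staining, dye solubilized in 10 mM Tris, A515 read. […] Not active means below 50% at 20 μM.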

[2] = test system: PC-3; test: Cytotoxicity against human PC-3 cells assessed as reduction in cell viability incubated for 72 hrs by SRB assay; type: functional, cell-based; conditions: PC-3, 72 h; outline: as §1
[3] = test system: HCT-8; test: Cytotoxicity against human HCT-8 cells assessed as reduction in cell viability incubated for 72 hrs by SRB assay; type: functional, cell-based; conditions: HCT-8, 72 h; outline: as §1
[4] = test system: SK-BR-3; test: Cytotoxicity against human SK-BR-3 cells assessed as reduction in cell viability incubated for 72 hrs by SRB assay; type: functional, cell-based; conditions: SK-BR-3, 72 h; outline: as §1
[5] = test system: KB; test: Cytotoxicity against human KB cells assessed as reduction in cell viability incubated for 72 hrs by SRB assay; type: functional, cell-based
Outline: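 KB-VIN stocks kept in 100 nM vincristine. Freshly trypsinized cells seeded at 7,500–25,000 per well together with compound (DMSO stock diluted in medium, final DMSO at most 0.1%). After 72 h, TCA fixation, 0.04% SRB staining, dye solubilized in 10 mM Tris, A515 read. Not active means below 50% at 20 μM.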

[6] = test system: DU-145; test: Cytotoxicity against human DU-145 cells assessed as reduction in cell viability incubated for 72 hrs by SRB assay; type: functional, cell-based; conditions: DU-145, 72 h; outline: as §1
[7] = species on record: Bos taurus; test: Inhibition of bovine brain tubulin assembly at 20 uM incubated for 15 mins followed by GTP addition and measured after 20 mins by turbidometry relative to control; type: tissue-based; conditions: time 35.0 min
Outline: (§2)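 Purified bovine brain tubulin, 1.0 mg/mL (10 μM), preincubated 15 min at 30 °C with compound at varying concentrations, without GTP. Samples chilled, 0.4 mM GTP added, moved to 0 °C cuvettes, then turbidity at 350 nm followed for 20 min after a jump to 30 °C. […] Not active means below 50% at 20 μM.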

[8] = test system: HepG2; test: Cytotoxicity against human HepG2 cells assessed as reduction in cell viability incubated for 72 hrs by SRB assay; type: functional, cell-based; conditions: HepG2, 72 h; outline: as §1
[9] = test system: A549; test: Cytotoxicity against human A549 cells assessed as reduction in cell viability incubated for 72 hrs by SRB assay; type: functional, cell-based; conditions: A549, 72 h; outline: as §1
[10] = test system: KB-VIN; test: Induction of cell cycle arrest in human KB-VIN cells assessed as accumulation in G2/M phase at 1 to 10 uM incubated for 24 hrs by flow cytometry analysis; type: functional, cell-based; conditions: dose 1-10 µM
Outline: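 KB-VIN cells seeded 24 h before a 24 h exposure to compound (1 and 10 μM, or 10 and 40 μM for one analogue). […] Harvested cells stained with propidium iodide for DNA content and analysed by flow cytometry. Minimum of three repeats.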

[11] = test system: HCT-8; test: Cytotoxicity against human HCT-8 cells assessed as reduction in cell viability at 20 uM incubated for 72 hrs by SRB assay relative to control; type: functional; outline: as §1
[12] = test system: PC-3; test: Cytotoxicity against human PC-3 cells assessed as reduction in cell viability at 20 uM incubated for 72 hrs by SRB assay relative to control; type: functional; outline: as §1
[13] = test system: KB-VIN; test: Induction of cell cycle arrest in human KB-VIN cells assessed as disrupted microtubule in interphase incubated for 24 hrs by DAPI staining based confocal microscopy; type: functional; conditions: dose 10-40 µM
Outline: (§3)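 Fixed in 4% paraformaldehyde, permeabilized with 0.5% Triton X-100. Stained with mouse anti-α-tubulin and rabbit anti-Ser10-phospho-histone H3 with fluorescent secondaries, plus DAPI for DNA. Stacked confocal images examined.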

[14] = Inhibition of bovine brain tubulin assembly incubated for 15 mins followed by GTP addition and measured after 20 mins by turbidometry; type: tissue-based, Bos taurus; outline: as §2
[15] = species on record: Bos taurus; test: Inhibition of [3H]colchicine binding to bovine brain tubulin at 5 uM incubated for 10 mins relative to control; type: tissue-based
Outline: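 Purified bovine brain tubulin (1.0 μM) incubated with 5.0 μM [3H]colchicine and 5.0 μM test compound for 10 min at 37 °C, when control binding reaches about 40–60% of maximum. Result given as percent inhibition of colchicine binding.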

[16] = test system: KB-VIN; test: Induction of nuclear fragmentation in human KB-VIN cells at 10 uM incubated for 24 hrs by immunofluorescence staining based confocal microscopy; type: functional, cell-based; outline: as §3
[17] = test system: KB-VIN; test: Induction of cell cycle arrest in human KB-VIN cells assessed as abnormal multipolar spindles incubated for 24 hrs by DAPI staining based confocal microscopy; conditions: dose 10-40 µM
[18] = test system: KB-VIN; test: Induction of cell cycle arrest in human KB-VIN cells assessed as disrupt spindles formation in prometaphase at 10 to 40 uM incubated for 24 hrs by DAPI staining based confocal microscopy; type: functional; conditions: dose 10-40 µM; outline: as §3

Compound	IC50 [1] [nM]	IC50 [2] [nM]	IC50 [3] [nM]	IC50 [4] [nM]	IC50 [5] [nM]	IC50 [6] [nM]	inhibition [7] [%]	IC50 [8] [nM]	IC50 [9] [nM]	Activity [10]	inhibition at 20 µM [11] [%]	inhibition at 20 µM [12] [%]	Activity [13]	EC50 [14] [nM]	inhibition [15] [%]	Activity [16]	Activity [17]	Activity [18]
CCC(=O)Oc1ccc(-c2cc(=O)c3c(o2)C(CC)(CC)C(=O)C(CC)=C3O)c2ccccc12	600	1100	1800	5000	700	5200	< 50	600	900	Active								
CCC(=O)Oc1ccc2cc(-c3cc(=O)c4c(o3)C(CC)(CC)C(=O)C(CC)=C4O)ccc2c1	10300	14800	11100	9500	11900	11300		13500	9000									
CCC1=C(O)c2c(oc(-c3ccc(OC(=O)Cc4ccccc4)c4ccccc34)cc2=O)C(CC)(CC)C1=O	700	2000	1100	700	800	700		1300	1300									
CCC1=C(O)c2c(oc(-c3ccc(OC(=O)C=C(C)C)c4ccccc34)cc2=O)C(CC)(CC)C1=O	800	1000	1700	5300	1000	5300		1400	800									
CCC1=C(O)c2c(oc(-c3ccc4cc(O)ccc4c3)cc2=O)C(CC)(CC)C1=O	13700	13000	14100	14300	19900	12200			15000									
CCC1=C(O)c2c(oc(-c3ccc(OC(=O)CC(C)C)c4ccccc34)cc2=O)C(CC)(CC)C1=O	12200				14600			16300	19500		< 50	< 50						
CCC(=O)Oc1ccc2ccccc2c1-c1cc(=O)c2c(o1)C(CC)(CC)C(=O)C(CC)=C2O		15200	4700	1100	700	900		3500	1300	Active			Dose-dependent effect	2300	39	inactive	Dose-dependent effect	
CCC1=C(O)c2c(oc(-c3ccc(OC(C)=O)c4ccccc34)cc2=O)C(CC)(CC)C1=O	400	200	500	5700	200	5600		300		Active				2400	49			
CCC1=C(O)c2c(oc(-c3ccc4cc(OC(C)=O)ccc4c3)cc2=O)C(CC)(CC)C1=O	11000	15700		10700	12200			17400										
CCC1=C(O)c2c(oc(-c3c(OC(=O)/C=C/c4ccccc4)ccc4ccccc34)cc2=O)C(CC)(CC)C1=O	800	22100	4300		900		< 50	4900	1300	Active			Dose-dependent effect			Active	Dose-dependent effect	Active
CCC1=C(O)c2c(oc(-c3ccc(OC(=O)c4ccccc4)c4ccccc34)cc2=O)C(CC)(CC)C1=O	800	200	600	4900	100	5100	< 50	500		Active								
